Results as given in publication PMC3927397 (Journal of medicinal chemistry, 2013).
Values belong to the molecule of their own block, whether it stands above or below them.

Key:
IKKβ = details: ref 22 (Kasinski et al.); cited from earlier work
[1] = target: cytoplasmic tyrosine kinase Src (Homo sapiens, UniProt P12931); assay: Preliminary kinase screen, Src; format: biochemical; details: small panel of kinases
[2] = target: receptor tyrosine kinase IGFR (Homo sapiens, UniProt P08069); assay: Preliminary kinase screen, IGFR; format: biochemical; details: small panel of kinases
PRKCβ1 = PRKCβ1 (Homo sapiens, UniProt P05771); assay: Kinase profile screen at 5 μM, PRKCβ1; format: biochemical; details: read-out: inhibition of PRKCβ1
Outline: (§1)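 Most kinases used the Z'Lyte read-out: a FRET-labelled peptide, protease development, and coumarin/fluorescein emission ratio. Some used Adapta (ADP TR-FRET) or a kinase cascade. Protease- and fluorescence-interference control wells were included. Values above 100% or below 0% were taken as maximal or no inhibition.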

CDK2 = CDK2 (Homo sapiens, UniProt P24941); assay: Kinase profile screen at 5 μM, CDK2; format: biochemical; details: read-out: inhibition of CDK2
Outline: as §1

panel of 50 kinases = assay: Kinase profile screen, 50-kinase panel; format: biochemical; details: 5 μM, of fifty kinases tested
Outline: as §1

AKT1 (PKB alpha) = AKT1 (PKB alpha) (Homo sapiens, UniProt P31749); assay: Z'-LYTE in vitro kinase assay, AKT1; format: biochemical; details: preliminary screen, small panel of kinases
AKT2 [3] = target: T1, AKT2 (Homo sapiens, UniProt P31751); assay: Z'-LYTE in vitro kinase assay, AKT2; format: biochemical; details: preliminary screen, small panel of kinases
ACVR1B = target: T2, ACVR1B (Homo sapiens, UniProt P36896); assay: Kinase profile screen at 5 μM, ACVR1B; format: biochemical; details: read-out: inhibition of ACVR1B
T2 sequence (P36896 24-505): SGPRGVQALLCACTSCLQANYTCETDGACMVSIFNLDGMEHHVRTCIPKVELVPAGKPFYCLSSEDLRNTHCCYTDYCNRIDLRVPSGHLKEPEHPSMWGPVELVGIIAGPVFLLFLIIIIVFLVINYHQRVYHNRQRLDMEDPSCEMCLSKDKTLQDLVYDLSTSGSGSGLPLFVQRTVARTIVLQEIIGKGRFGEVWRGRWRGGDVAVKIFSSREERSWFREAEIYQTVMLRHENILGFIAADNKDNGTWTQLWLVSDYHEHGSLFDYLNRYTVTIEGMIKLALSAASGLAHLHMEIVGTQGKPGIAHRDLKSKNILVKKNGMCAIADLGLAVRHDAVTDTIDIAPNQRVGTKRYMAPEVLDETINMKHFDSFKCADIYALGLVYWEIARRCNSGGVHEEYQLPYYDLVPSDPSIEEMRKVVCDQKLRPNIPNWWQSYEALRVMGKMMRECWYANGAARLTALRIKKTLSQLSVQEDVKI
Outline: as §1

IRAK4 = target: T3, IRAK4 (Homo sapiens, UniProt Q9NWZ3); assay: Kinase profile screen at 5 μM, IRAK4; format: biochemical; details: read-out: inhibition of IRAK4
T3 sequence (Q9NWZ3 1-460): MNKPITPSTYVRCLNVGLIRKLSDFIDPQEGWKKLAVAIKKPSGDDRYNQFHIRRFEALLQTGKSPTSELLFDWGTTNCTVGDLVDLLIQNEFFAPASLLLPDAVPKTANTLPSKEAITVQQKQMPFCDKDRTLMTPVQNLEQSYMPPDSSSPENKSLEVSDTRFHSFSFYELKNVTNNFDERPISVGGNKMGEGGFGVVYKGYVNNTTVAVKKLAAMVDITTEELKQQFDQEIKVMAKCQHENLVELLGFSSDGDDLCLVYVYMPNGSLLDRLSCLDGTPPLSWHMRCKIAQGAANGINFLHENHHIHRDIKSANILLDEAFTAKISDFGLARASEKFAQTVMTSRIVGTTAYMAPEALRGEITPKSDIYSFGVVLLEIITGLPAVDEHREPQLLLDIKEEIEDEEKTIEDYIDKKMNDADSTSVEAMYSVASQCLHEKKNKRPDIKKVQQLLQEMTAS
Outline: as §1

KDR (VEGFR2) = KDR (VEGFR2) (Homo sapiens, UniProt P35968); assay: Z'-LYTE in vitro kinase assay, KDR; format: biochemical; details: read-out: inhibition of KDR
EGFR = EGFR (Homo sapiens, UniProt P00533); assay: Kinase profile screen at 5 μM, EGFR; format: biochemical; details: read-out: inhibition of EGFR
Outline: as §1

CDK7 = CDK7 (Homo sapiens, UniProt P50613); assay: Kinase profile screen at 5 μM, CDK7; format: biochemical; details: read-out: inhibition of CDK7
Outline: as §1

RAF1 = RAF1 (Homo sapiens, UniProt P04049, Y340D/Y341D); assay: Z'-LYTE RAF1; format: biochemical; details: preliminary screen, small panel of kinases
PIM1 = PIM1 (Homo sapiens, UniProt P11309); assay: Kinase profile screen at 5 μM, PIM1; format: biochemical; details: read-out: inhibition of PIM1
Outline: as §1

MEK1 = MEK1 (Homo sapiens, UniProt Q02750); assay: Z'-LYTE MAP2K1; format: biochemical; details: preliminary screen, small panel of kinases
AKT2 [4] = target: T1, AKT2; assay: ADP Quest enzyme kinetics, Michaelis-Menten global analysis; format: biochemical; details: varying ATP and inhibitor concentrations
Outline: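 Purified recombinant human AKT2 with Crosstide peptide substrate; reactions run 10-90 min using fresh samples at varying ATP and inhibitor concentrations. ADP Quest enzyme-coupled fluorescence gave total ADP, and rates came from ADP formed over time. Rates were fitted by global non-linear regression to Michaelis-Menten competitive (shared Ki and Vmax) and mixed (shared Ki, α) models, with Ki and Vmax >0.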

CHEK1 = target: T4, CHEK1 (Homo sapiens, UniProt O14757); assay: Kinase profile screen at 5 μM, CHEK1; format: biochemical; details: read-out: inhibition of CHEK1
T4 sequence (O14757 1-476): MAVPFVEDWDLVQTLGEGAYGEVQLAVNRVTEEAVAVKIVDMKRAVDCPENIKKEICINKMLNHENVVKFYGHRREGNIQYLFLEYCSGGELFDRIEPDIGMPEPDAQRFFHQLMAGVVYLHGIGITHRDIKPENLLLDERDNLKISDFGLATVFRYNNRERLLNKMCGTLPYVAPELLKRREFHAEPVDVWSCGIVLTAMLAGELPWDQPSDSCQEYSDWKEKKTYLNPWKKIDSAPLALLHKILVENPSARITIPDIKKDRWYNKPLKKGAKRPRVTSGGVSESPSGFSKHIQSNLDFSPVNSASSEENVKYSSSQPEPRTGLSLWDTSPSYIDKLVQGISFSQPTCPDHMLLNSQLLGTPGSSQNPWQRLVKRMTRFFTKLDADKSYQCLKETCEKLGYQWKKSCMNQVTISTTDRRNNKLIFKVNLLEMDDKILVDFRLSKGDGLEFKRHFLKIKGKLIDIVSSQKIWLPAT
Outline: as §1

[5] = cited from earlier work
IKBKB (IKKβ) = target: T5, IKBKB (IKKβ) (Homo sapiens, UniProt O14920); assay: Z'-LYTE in vitro kinase assay, IKKβ; format: biochemical; details: preliminary screen, small panel of kinases
T5 sequence (O14920 1-756): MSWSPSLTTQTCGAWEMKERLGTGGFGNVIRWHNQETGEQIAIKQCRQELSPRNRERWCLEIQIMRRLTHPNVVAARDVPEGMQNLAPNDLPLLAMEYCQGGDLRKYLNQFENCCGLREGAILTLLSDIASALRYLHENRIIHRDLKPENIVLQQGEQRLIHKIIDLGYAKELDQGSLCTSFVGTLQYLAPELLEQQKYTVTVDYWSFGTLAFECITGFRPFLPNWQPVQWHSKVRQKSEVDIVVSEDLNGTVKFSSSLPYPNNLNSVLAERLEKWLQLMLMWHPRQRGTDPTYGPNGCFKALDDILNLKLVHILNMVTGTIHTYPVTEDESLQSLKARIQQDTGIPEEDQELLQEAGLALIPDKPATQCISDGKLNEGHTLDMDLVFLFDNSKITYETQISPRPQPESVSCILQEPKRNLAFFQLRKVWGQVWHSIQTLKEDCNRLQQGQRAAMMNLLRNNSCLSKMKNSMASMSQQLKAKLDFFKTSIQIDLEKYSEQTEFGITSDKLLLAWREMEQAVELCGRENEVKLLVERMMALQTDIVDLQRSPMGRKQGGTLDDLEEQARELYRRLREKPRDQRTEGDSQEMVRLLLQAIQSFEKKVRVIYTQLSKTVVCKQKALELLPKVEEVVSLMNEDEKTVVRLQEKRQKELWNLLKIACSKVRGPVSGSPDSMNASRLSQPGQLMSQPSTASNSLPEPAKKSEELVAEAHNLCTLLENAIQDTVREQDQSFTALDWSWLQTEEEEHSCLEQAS

NEK1 = target: T6, NEK1 (Homo sapiens, UniProt Q96PY6); assay: Z'-LYTE in vitro kinase assay, NEK1; format: biochemical; details: read-out: inhibition of NEK1
T6 sequence (Q96PY6 1-1258): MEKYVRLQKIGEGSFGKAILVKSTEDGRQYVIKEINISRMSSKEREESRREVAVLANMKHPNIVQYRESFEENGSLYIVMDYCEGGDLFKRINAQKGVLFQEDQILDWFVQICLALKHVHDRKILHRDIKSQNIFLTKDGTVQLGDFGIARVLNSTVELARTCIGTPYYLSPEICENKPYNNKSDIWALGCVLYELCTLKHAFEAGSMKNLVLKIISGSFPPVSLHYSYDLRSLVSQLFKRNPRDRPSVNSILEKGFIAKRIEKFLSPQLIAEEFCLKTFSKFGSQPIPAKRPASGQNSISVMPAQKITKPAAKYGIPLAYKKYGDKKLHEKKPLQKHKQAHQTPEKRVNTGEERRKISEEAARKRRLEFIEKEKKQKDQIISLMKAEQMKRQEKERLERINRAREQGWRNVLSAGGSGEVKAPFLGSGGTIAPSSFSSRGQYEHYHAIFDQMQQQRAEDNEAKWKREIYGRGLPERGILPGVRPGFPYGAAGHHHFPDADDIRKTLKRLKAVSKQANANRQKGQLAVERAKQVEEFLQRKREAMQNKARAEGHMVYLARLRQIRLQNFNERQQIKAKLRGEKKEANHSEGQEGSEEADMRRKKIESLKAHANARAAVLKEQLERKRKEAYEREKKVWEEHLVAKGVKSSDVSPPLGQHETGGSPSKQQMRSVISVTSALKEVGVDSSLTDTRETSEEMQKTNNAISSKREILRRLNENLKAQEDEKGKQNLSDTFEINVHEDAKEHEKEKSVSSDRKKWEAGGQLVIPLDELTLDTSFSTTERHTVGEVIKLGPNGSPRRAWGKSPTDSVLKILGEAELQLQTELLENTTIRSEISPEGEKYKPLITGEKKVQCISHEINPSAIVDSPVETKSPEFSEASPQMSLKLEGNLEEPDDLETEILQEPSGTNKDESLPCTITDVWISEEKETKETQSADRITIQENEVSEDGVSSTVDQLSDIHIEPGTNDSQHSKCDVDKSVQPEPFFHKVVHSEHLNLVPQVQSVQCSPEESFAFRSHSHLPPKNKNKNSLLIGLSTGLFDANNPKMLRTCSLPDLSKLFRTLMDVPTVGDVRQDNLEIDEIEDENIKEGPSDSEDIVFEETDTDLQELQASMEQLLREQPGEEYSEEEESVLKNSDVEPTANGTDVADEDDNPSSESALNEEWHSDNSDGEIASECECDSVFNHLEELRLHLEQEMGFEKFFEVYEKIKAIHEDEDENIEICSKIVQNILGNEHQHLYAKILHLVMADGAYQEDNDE

receptor tyrosine kinase IGFR, sequence (P08069 31-1367): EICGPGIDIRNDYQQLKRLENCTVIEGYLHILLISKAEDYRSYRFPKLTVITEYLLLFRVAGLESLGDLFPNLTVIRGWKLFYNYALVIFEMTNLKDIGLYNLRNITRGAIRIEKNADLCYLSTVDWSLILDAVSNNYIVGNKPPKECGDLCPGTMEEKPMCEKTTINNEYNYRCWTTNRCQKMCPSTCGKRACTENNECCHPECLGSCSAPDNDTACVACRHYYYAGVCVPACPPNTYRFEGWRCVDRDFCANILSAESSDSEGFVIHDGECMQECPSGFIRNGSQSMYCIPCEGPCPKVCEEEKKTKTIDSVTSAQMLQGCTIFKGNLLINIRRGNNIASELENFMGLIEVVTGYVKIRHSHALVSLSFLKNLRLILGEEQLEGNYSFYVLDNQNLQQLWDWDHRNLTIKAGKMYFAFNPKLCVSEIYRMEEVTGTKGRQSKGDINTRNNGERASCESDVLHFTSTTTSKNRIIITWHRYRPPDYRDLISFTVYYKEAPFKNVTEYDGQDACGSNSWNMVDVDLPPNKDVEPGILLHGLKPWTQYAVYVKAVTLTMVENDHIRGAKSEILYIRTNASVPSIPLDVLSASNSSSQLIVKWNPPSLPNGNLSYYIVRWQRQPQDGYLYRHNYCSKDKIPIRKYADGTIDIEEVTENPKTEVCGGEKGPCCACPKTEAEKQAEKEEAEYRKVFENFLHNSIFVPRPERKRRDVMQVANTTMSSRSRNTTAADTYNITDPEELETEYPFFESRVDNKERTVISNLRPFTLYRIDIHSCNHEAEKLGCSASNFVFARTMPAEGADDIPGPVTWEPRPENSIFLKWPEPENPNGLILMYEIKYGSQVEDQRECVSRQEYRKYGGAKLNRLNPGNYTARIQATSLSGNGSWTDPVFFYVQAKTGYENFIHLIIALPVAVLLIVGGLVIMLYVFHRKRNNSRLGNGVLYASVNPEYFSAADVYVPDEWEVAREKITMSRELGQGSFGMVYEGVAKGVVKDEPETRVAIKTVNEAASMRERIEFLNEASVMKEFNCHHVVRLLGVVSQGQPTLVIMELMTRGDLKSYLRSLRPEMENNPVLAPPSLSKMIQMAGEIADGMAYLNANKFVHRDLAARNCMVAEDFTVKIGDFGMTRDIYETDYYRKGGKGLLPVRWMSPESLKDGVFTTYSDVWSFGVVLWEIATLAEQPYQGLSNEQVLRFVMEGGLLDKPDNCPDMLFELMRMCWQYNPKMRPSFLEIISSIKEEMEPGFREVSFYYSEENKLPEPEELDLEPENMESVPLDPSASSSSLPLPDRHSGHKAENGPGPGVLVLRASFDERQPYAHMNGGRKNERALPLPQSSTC
T1 sequence (P31751 whole entry): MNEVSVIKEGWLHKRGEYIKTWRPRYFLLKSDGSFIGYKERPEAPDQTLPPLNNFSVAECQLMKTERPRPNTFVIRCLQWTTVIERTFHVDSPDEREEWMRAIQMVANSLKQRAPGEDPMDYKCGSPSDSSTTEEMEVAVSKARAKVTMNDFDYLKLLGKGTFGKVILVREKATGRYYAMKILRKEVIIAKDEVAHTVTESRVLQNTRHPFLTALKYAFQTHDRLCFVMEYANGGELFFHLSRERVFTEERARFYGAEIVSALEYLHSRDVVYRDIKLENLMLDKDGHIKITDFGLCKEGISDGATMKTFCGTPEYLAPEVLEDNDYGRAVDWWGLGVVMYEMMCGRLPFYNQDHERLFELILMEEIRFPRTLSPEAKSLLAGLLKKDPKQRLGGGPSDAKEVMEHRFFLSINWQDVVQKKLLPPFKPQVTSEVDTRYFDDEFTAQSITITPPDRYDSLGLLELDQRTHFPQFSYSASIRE
cytoplasmic tyrosine kinase Src, sequence (P12931 whole entry): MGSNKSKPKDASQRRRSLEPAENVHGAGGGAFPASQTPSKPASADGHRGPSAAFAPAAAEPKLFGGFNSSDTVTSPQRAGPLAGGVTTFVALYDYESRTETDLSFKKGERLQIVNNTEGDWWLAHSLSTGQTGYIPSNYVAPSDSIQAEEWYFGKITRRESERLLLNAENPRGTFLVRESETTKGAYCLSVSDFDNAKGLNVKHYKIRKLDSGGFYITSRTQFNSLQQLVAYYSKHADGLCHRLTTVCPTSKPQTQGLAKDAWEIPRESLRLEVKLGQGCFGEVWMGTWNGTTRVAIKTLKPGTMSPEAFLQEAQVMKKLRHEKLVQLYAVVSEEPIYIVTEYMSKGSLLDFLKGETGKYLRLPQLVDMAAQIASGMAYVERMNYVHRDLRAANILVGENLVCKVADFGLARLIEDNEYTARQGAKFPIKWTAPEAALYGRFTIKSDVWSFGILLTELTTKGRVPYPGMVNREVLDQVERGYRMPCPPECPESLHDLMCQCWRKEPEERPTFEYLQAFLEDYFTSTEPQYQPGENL
PRKCβ1, sequence (P05771 whole entry): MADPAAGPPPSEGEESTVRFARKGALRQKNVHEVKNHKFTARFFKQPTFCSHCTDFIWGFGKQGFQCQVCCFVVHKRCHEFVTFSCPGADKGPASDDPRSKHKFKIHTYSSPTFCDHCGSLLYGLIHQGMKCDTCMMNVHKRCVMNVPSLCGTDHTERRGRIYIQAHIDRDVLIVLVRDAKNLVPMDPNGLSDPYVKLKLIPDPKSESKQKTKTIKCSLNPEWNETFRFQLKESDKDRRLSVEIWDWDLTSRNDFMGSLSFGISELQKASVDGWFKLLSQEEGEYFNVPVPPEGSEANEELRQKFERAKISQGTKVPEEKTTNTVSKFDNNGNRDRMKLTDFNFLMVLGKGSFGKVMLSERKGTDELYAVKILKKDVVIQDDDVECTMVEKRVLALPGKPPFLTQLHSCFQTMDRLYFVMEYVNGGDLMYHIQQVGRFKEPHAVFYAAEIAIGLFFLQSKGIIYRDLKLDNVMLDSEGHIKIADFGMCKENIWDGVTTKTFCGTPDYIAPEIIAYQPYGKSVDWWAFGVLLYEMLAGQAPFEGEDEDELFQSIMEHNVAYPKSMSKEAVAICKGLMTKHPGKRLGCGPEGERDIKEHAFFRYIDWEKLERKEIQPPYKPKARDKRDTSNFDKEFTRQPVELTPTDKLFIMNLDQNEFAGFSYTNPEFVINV
RAF1, sequence (P04049 306-648 Y340D/Y341D limits assumed): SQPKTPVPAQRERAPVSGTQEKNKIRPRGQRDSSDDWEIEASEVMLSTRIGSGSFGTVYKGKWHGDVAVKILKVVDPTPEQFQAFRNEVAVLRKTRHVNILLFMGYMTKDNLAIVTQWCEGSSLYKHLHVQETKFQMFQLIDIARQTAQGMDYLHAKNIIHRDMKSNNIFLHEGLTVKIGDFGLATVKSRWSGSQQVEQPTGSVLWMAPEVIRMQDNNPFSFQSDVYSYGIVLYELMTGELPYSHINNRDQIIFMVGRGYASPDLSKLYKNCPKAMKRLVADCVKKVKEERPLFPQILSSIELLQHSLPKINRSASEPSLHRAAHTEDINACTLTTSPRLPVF
CDK7, sequence (P50613 whole entry, species assumed): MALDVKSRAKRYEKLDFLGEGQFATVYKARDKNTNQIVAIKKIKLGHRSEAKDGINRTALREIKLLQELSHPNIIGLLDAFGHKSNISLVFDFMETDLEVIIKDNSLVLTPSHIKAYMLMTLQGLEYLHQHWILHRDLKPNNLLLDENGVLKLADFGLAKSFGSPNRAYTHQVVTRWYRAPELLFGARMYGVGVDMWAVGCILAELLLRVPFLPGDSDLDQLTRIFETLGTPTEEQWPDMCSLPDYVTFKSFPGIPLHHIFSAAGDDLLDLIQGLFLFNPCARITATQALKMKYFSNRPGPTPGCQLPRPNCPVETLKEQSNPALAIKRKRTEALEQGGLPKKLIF
CDK7, sequence (P51946 whole entry partner, species assumed): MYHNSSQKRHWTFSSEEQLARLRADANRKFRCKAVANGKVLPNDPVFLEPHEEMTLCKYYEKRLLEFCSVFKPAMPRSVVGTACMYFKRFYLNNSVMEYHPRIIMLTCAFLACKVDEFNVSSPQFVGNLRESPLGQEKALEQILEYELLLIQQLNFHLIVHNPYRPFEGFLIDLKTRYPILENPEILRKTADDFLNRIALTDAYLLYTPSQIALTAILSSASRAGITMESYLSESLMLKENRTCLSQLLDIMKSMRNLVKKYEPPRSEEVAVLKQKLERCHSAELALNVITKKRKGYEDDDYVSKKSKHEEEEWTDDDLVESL
CDK7, sequence (P51948 whole entry partner, species assumed): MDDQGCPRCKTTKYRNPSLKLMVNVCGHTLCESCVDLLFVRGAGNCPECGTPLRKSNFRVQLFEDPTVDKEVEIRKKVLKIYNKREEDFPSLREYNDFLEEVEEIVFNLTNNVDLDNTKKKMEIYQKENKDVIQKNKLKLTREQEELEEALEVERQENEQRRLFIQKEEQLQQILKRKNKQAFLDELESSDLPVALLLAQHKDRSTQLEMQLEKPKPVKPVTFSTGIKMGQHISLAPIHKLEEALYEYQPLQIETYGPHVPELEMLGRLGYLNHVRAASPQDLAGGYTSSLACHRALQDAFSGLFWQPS
AKT1 (PKB alpha), sequence (P31749 whole entry): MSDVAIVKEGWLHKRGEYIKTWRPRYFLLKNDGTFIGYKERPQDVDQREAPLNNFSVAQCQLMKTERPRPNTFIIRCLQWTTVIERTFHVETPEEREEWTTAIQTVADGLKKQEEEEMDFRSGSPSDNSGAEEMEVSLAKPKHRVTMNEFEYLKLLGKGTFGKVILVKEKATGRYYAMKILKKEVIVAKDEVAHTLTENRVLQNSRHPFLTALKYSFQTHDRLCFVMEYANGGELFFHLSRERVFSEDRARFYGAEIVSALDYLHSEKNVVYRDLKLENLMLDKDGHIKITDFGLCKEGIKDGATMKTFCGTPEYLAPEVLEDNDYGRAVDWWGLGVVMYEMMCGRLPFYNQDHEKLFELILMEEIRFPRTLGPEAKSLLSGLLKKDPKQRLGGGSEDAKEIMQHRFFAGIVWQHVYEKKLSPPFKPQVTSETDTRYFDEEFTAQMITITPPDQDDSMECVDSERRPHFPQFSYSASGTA

inhibition of Src [1]: weak effect
inhibition of IGFR [2]: no measurable inhibition
Compound: O=C1/C(=C/c2ccccc2F)CNC/C1=C\c1ccccc1F [Compound 3, 3,5-bis(2-flurobenzylidene)piperidin-4-one]
mechanism of IKKβ blockade (IKKβ): mixed mechanism

inhibition at 5 µM (PRKCβ1): ≥ 85%
inhibition at 5 µM (CDK2): ≤ 10%
number of kinases inhibited at ≤40% (panel of 50 kinases): 28
number of kinases with 40-80% inhibition (modestly blocked) (panel of 50 kinases): twelve
inhibition of AKT1 (AKT1 (PKB alpha)): significantly increased blocking action
inhibition of AKT2 (AKT2 [3]): significantly increased blocking action
inhibition at 5 µM (ACVR1B): ≤ 10%
inhibition at 5 µM (IRAK4): ≤ 10%
inhibition at 5 µM (KDR (VEGFR2)): ≥ 85%
inhibition at 5 µM (EGFR): ≤ 10%
inhibition at 5 µM (CDK7): ≤ 10%
inhibition of RAF1 (RAF1): moderate inhibition
inhibition at 5 µM (PIM1): ≤ 10%
inhibition of MEK1 (MEK1): moderate inhibition
inhibition of Src [1]: weak effect
α (mixed-model parameter, global analysis of Michaelis-Menten graph) (AKT2 [4]): 31
inhibition at 5 µM (CHEK1): ≥ 85%
inhibition of IGFR [2]: no measurable inhibition
inhibition of IKKβ (IKBKB (IKKβ)): moderate inhibition
inhibition at 5 µM (NEK1): ≥ 85%
Compound: O=C1/C(=C/c2ccccn2)CNC/C1=C\c1ccccn1 [Compound 4, 3,5-Bis(2-pyridinylmethylidene)-4-piperidone]
kinase suppression by comparison with curcumin [5]: ≥ 10 fold
